# Positions of bridges follow the written chain, without caps; N, C: chain ends. Non-standard residues stand in square brackets, D forms with d. Residues, ends and D or L forms follow the SMILES beside them. sY = N[C@@H](Cc1ccc(OS(=O)(=O)O)cc1)C(=O)O
# What was measured:
# [1] = target: Neuronal acetylcholine receptor; alpha3/beta4 (Homo sapiens, UniProt P30926+P32297); test: Antagonist activity at human alpha3beta4 nAChR in SH-SY5Y cells assessed as inhibition of calcium flux by FLIPR assay; type: cell-based
# Outline: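 SH-SY5Y cells (endogenous α3β4), grown in RPMI with 15% FBS, plated 100 000/well and cultured 48 h. Loaded with calcium 4 dye for 30 min at 37 °C. Peptides in PSS (pH 7.4) added 10 min before nicotine 30 μM. Fluorescence read at 470–495 nm excitation, 515–575 nm emission, every 1 s. Normalised to maximal nicotine response; four-parameter Hill fit; pIC50. Triplicate, three independent experiments.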
# [2] = target: Acetylcholine-binding protein (Lymnaea stagnalis, UniProt P58154); test: Displacement of [3H]-epibatidine from Lymnaea stagnalis Acetylcholine-binding protein measured after 1 hr by liquid scintillation counter
# Outline: (§1)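 Recombinant AChBP expressed in E. coli (IPTG induction, 16 °C), coated onto wells at 1 ng μL−1. Incubated 1 h at 4 °C with [3H]-epibatidine (1 nM final) and increasing peptide in PBS with 0.05% BSA. Unbound ligand washed off; bound radioactivity counted by liquid scintillation. One-site competition fit gives Ki. Triplicate, three independent experiments; pKi as mean with 95% CI.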
# [3] = Displacement of [3H]-epibatidine from Aplysia californica Acetylcholine-binding protein measured after 1 hr by liquid scintillation counter; outline: as §1
# Sequence of Neuronal acetylcholine receptor; alpha3/beta4 (P30926 whole entry): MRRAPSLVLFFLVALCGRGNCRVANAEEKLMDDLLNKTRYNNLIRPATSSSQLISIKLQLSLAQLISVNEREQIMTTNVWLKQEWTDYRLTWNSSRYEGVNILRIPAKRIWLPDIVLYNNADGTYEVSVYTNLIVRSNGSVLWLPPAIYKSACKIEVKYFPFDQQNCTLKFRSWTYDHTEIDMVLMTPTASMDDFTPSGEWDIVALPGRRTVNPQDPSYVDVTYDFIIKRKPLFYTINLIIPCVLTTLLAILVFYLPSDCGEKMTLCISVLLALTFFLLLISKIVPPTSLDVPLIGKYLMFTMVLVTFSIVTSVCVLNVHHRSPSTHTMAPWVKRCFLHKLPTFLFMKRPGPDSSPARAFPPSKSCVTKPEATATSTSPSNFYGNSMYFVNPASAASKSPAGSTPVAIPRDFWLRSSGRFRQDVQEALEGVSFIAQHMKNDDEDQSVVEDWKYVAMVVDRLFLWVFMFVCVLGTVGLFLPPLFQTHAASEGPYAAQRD
# Sequence of Neuronal acetylcholine receptor; alpha3/beta4 (P32297 whole entry): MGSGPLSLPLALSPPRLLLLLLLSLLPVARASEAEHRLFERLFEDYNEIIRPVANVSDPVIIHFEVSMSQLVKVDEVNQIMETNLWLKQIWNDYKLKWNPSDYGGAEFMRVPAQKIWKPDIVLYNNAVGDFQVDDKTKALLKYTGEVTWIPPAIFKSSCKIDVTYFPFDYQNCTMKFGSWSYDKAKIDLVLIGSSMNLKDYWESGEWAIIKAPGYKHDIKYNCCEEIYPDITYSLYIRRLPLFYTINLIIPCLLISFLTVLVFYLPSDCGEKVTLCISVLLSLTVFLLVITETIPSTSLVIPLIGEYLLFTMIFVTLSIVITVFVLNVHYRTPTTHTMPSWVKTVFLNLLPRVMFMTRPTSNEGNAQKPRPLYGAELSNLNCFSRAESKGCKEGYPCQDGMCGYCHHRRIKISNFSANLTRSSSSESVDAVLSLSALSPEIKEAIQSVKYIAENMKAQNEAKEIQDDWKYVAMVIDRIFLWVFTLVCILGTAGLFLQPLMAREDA
# Sequence of Acetylcholine-binding protein (P58154 whole entry): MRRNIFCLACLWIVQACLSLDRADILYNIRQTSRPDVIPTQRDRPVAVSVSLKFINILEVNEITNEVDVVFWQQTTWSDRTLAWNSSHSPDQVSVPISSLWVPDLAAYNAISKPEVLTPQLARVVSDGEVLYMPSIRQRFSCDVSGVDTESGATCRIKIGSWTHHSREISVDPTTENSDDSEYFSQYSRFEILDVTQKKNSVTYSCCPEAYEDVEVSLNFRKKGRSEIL
Compound,IC50 [1] [µM],Ki [2] [µM],pKi [3]
"CSCC[C@@H]1NC(=O)[C@H](CC(N)=O)NC(=O)[C@@H]2CSSC[C@H](NC(=O)CN)C(=O)N[C@@H](CSSC[C@@H](C(N)=O)NC(=O)[C@H](Cc3ccc(O)cc3)NC(=O)[C@H](CC(=O)O)NC(=O)[C@@H]3CCCN3C(=O)[C@H](CC(N)=O)NC(=O)[C@H](CC(N)=O)NC1=O)C(=O)N[C@@H](CO)C(=O)N[C@@H](CC(=O)O)C(=O)N1CCC[C@H]1C(=O)N[C@@H](CCCNC(=N)N)C(=O)N2 (H-GCCSDPRCNMNNPDYC-NH2; disulfide 2-8, 3-16)",0.347,> 100,7.57
C[C@@H]1NC(=O)[C@H](C)NC(=O)[C@@H]2CSSC[C@H](NC(=O)CNC(=O)CN)C(=O)N[C@@H](CSSC[C@@H](C(=O)O)NC(=O)[C@H](Cc3ccc(O)cc3)NC(=O)[C@H](CC(=O)O)NC(=O)[C@H](CCC(N)=O)NC(=O)[C@H](CC(N)=O)NC(=O)[C@H](CC(N)=O)NC1=O)C(=O)N[C@@H](CO)C(=O)N[C@@H](Cc1cnc[nH]1)C(=O)N1CCC[C@H]1C(=O)N[C@@H](C)C(=O)N2,–,> 100,8
"CSCC[C@@H]1NC(=O)[C@H](CC(N)=O)NC(=O)[C@@H]2CSSC[C@H](NC(=O)CN)C(=O)N[C@@H](CSSC[C@@H](C(=O)O)NC(=O)[C@H](Cc3ccc(OS(=O)(=O)O)cc3)NC(=O)[C@H](CC(=O)O)NC(=O)[C@@H]3CCCN3C(=O)[C@H](CC(N)=O)NC(=O)[C@H](CC(N)=O)NC1=O)C(=O)N[C@@H](CO)C(=O)N[C@@H](CC(=O)O)C(=O)N1CCC[C@H]1C(=O)N[C@@H](CCCNC(=N)N)C(=O)N2 (H-GCCSDPRCNMNNPD[sY]C-OH; disulfide 2-8, 3-16)",0.501,> 100,6.5
C[C@@H]1NC(=O)[C@H](C)NC(=O)[C@@H]2CSSC[C@H](NC(=O)CNC(=O)CN)C(=O)N[C@@H](CSSC[C@@H](C(N)=O)NC(=O)[C@H](Cc3ccc(OS(=O)(=O)O)cc3)NC(=O)[C@H](CC(=O)O)NC(=O)[C@H](CCC(N)=O)NC(=O)[C@H](CC(N)=O)NC(=O)[C@H](CC(N)=O)NC1=O)C(=O)N[C@@H](CO)C(=O)N[C@@H](Cc1cnc[nH]1)C(=O)N1CCC[C@H]1C(=O)N[C@@H](C)C(=O)N2,–,5.37,9.4
C[C@@H]1NC(=O)[C@H](C)NC(=O)[C@@H]2CSSC[C@H](NC(=O)CNC(=O)CN)C(=O)N[C@@H](CSSC[C@@H](C(N)=O)NC(=O)[C@H](Cc3ccc(O)cc3)NC(=O)[C@H](CC(=O)O)NC(=O)[C@H](CCC(N)=O)NC(=O)[C@H](CC(N)=O)NC(=O)[C@H](CC(N)=O)NC1=O)C(=O)N[C@@H](CO)C(=O)N[C@@H](Cc1cnc[nH]1)C(=O)N1CCC[C@H]1C(=O)N[C@@H](C)C(=O)N2,–,24.5,8.96
C[C@@H]1NC(=O)[C@H](C)NC(=O)[C@@H]2CSSC[C@H](NC(=O)CNC(=O)CN)C(=O)N[C@@H](CSSC[C@@H](C(=O)O)NC(=O)[C@H](Cc3ccc(OS(=O)(=O)O)cc3)NC(=O)[C@H](CC(=O)O)NC(=O)[C@H](CCC(N)=O)NC(=O)[C@H](CC(N)=O)NC(=O)[C@H](CC(N)=O)NC1=O)C(=O)N[C@@H](CO)C(=O)N[C@@H](Cc1cnc[nH]1)C(=O)N1CCC[C@H]1C(=O)N[C@@H](C)C(=O)N2,–,> 100,8.66
"CSCC[C@@H]1NC(=O)[C@H](CC(N)=O)NC(=O)[C@@H]2CSSC[C@H](NC(=O)CN)C(=O)N[C@@H](CSSC[C@@H](C(N)=O)NC(=O)[C@H](Cc3ccc(OS(=O)(=O)O)cc3)NC(=O)[C@H](CC(=O)O)NC(=O)[C@@H]3CCCN3C(=O)[C@H](CC(N)=O)NC(=O)[C@H](CC(N)=O)NC1=O)C(=O)N[C@@H](CO)C(=O)N[C@@H](CC(=O)O)C(=O)N1CCC[C@H]1C(=O)N[C@@H](CCCNC(=N)N)C(=O)N2 (H-GCCSDPRCNMNNPD[sY]C-NH2; disulfide 2-8, 3-16)",0.0646,> 100,8.38
"CSCC[C@@H]1NC(=O)[C@H](CC(N)=O)NC(=O)[C@@H]2CSSC[C@H](NC(=O)CN)C(=O)N[C@@H](CSSC[C@@H](C(=O)O)NC(=O)[C@H](Cc3ccc(O)cc3)NC(=O)[C@H](CC(=O)O)NC(=O)[C@@H]3CCCN3C(=O)[C@H](CC(N)=O)NC(=O)[C@H](CC(N)=O)NC1=O)C(=O)N[C@@H](CO)C(=O)N[C@@H](CC(=O)O)C(=O)N1CCC[C@H]1C(=O)N[C@@H](CCCNC(=N)N)C(=O)N2 (H-GCCSDPRCNMNNPDYC-OH; disulfide 2-8, 3-16)",1.35,> 100,6
